Calb FLC – affects C. albicans growth with fluconazole | C. albicans CaCi-2 (fluconazole-resistant clinical isolate) + fluconazole, Alamar Blue growth, 48 h | growth inhibition, % (test concentration not listed) | 300,000 tested, 0.57% active;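 active means growth inhibition above about 58% in most replicates, limit read from the data, passing the limit was not always enough; inconclusive means exactly half the replicates above a set limit; inactive means most replicates below a set limit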;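 further: all wells also contain fluconazole at 8 µg/ml as a sub-toxic cotreatment; 0% = median of DMSO wells and 100% = median of geldanamycin control wells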
Mdm2-MdmX inh – disrupts the human Mdm2-MdmX interaction; AID 485346; 330,000 tested, 3% active; inhibition, % at 8 µM; SaOS-2 split-luciferase Mdm2/MdmX complementation, luminescence; O15151+Q00987;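 active means inhibition of at least 50% at 8 µM in the primary screen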
CSC inhib – cancer stem cell inhibition; cancer stem cell-like cells viability, luminescence; inhibition, % at 7.5 µM; 300,000 tested, 1.1% active; in the data active means inhibition above about 75%; inconclusive means no clear call, values can overlap the other calls; tested in HMLE shEcad cells
T cruzi repl – blocks replication of Trypanosoma cruzi; T. cruzi beta-gal in NIH3T3, luminescence, 90 h; inhibition, % (test concentration not listed); 300,000 tested, 1.4% active; AID 1885;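 active means mean inhibition across valid replicates above about 55%, limit read from the data; inconclusive means mean below that limit but half or more replicates reach it; inactive means mean below it, under half of replicates reach it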;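 further: signal also drops with host cell toxicity which is not excluded here; 0% = plate median of DMSO wells and 100% = zero luminescence signal; higher percent means less beta-gal luminescence so fewer parasites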
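Incubation – ≥90 h infection period, 3 h prior cell attachment · System – NIH/3T3 fibroblasts plus reporter T. cruzi · Doses – compound pinned at 50 nL/well, DMSO · Read-out basis – percent inhibition of parasite-derived β-gal signal · Signal – luminescent β-galactosidase signal after 60 min lysis · Also added – 5000 T. cruzi trypomastigotes/well · Medium – Low-serum DMEM with 2% FBS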
SKKanGAS inh – inhibitors of SKKanGAS S. pyogenes growth in kanamycin (SK-promoter or general growth effect). inhibition, % at 7.5 µM. 300,000 tested, 1.3% active. BacTiter-Glo, 6 h;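 active means mean replicate score, as percent of positive control median, at least 50; inconclusive means mean below 50 but one replicate at or above 50; inactive means mean and every replicate below 50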;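 further: strain carries kanamycin resistance gene driven by streptokinase promoter and grows in 40 µg/ml kanamycin; loss of luminescence reflects streptokinase promoter inhibition or plain growth inhibition; 0% = median of DMSO wells and 100% = positive control at its reference dose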
Beta apoptosis – blocks beta cell apoptosis; protection from apoptosis, % (concentration not given with the values); INS-1E cytokine-induced death, ATP luminescence, 48 h; percent of positive-control rescue, neutral wells zero; AID 435005; 300,000 tested, 0.8% active;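 active means Every replicate reaches about 75%, or at least half do and their mean reaches it too, limit read from the data; inconclusive means At least half of replicates reach the limit but their mean does not; inactive means Under half of replicates reach the limit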;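 further: 0% = cytokine-treated negative control wells and 100% = positive control rescue; higher means more ATP so stronger rescue from cytokine killing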
* = called active by the depositor; ? = inconclusive; / = not tested or not shown. Only some compounds are listed: those with a hit (about 5.7% of all), similar ones and a draw of the others.

SMILES	Calb FLC	Mdm2-MdmX inh	CSC inhib	T cruzi repl	SKKanGAS inh	Beta apoptosis
COCCN(C(=O)COC(=O)c1oc2ccc(OC)cc2c1C)c1c(N)n(Cc2ccccc2)c(=O)[nH]c1=O	12	4	0	8	-6	0
Cc1ccc2nc(C)cc(N/N=C/c3cccc(O)c3)c2c1	0	12	4	-7	5	2
Cc1nnc(-c2ccc(Oc3ccc(Br)cc3)c([N+](=O)[O-])c2)o1	4	3	139*	3	-1	0
O=[N+]([O-])c1cc(CN2CCCC2)ccc1Sc1ccc(Cl)cc1	-19	24	36	62*	2	-2
O=C(COc1ccc2c3c(c(=O)oc2c1)CCCC3)NCCCn1ccnc1	2	1	-1	7	1	/
C/C(=N\NC(=O)c1ccccc1O)C1C(=O)c2ccccc2C1=O	-4	21	48	-8	52*	32
COc1ccccc1NC(=O)c1c(Nc2ccccc2F)sc(C(=O)Nc2cccc(Cl)c2)c1N	9	37	83*	6	28	9
C/C(=N/Nc1ccc(C)cc1)C1(C)N(O)C(C)(C)C(c2ccco2)=[N+]1[O-] (configuration not stated)	112*	9	-6	-6	-7	-5
O=C1NN(c2ccccc2)C(=O)/C1=C/c1ccc(Sc2ccc(Cl)cc2)o1	6	4	56	-3	-4	-38
CN1CCN(S(=O)(=O)c2cccc(C(=O)N3CCN(c4ccccc4)CC3)c2)CC1	/	6	-7	/	/	-5
CC(C)(CNc1ccc(S(=O)(=O)C(F)(F)F)cc1[N+](=O)[O-])N1CCOCC1	13	21	53	55*	7	10
Cc1[nH]n(-c2ccccc2)c(=O)c1/C=N/NC(=O)c1ccccc1F	-26	22	/	-11	90*	/
Cc1ccc2nsnc2c1NC(=O)COc1ccccc1F	114*	3	-15	17	-12	0
O=C1c2ccccc2NC(c2ccc([N+](=O)[O-])cc2)N1O (configuration not stated)	8	21	16	-22	-13	6
CCSC(=S)c1c(C)[nH]n(-c2ccccc2)c1=O	9	16	27	-51	57*	1
C[C@@H]1COC(=O)[C@@H](Cc2ccc(F)cc2)CC/C=C\C[C@@H](CC(=O)NCCO)C(=O)N1	/	22	-5	/	/	-2
Cc1ccc(S[C@@H](CCN2CC[C@H](C(C)(C)C)CCC2=O)c2ccccc2)cc1	-12	18	108*	39	76*	-5
Cc1nc(NC(=O)/C=C/c2ccccc2)sc1C(=O)Nc1ccccc1Cl	22	23	-7	-12	17	3
Fc1ccc(-c2cc(-c3nnc4n3CCCCC4)c3ccccc3n2)cc1	?	3	-8	-2	2	97*
COc1ccc2nc(-n3c(C)ccc3C)sc2c1	2	20	-1	-10	54*	2
CN1CCN(NC(=O)/C=C/c2ccc(C(C)(C)C)cc2)CC1	9	-8	17	45	-1	-2
CCOC(=O)Cn1cnc2sc(C(=O)OC)c(C)c2c1=O	-16	-15	/	7	-1	-4
Cc1onc(-c2ccc(Cl)cc2Cl)c1-c1csc(N/N=C/c2ccccc2Cl)n1	1	27	45	62*	4	/
Cc1cccc(N2N=C(C(=O)O)CCC2=O)c1	-6	-27	-4	-14	-1	0
CCCc1cc(-c2nc(N)ncc2-c2csc(C)n2)c(O)cc1OC	?	21	-5	21	-14	-4
SMILES	Calb FLC	Mdm2-MdmX inh	CSC inhib	T cruzi repl	SKKanGAS inh	Beta apoptosis
COc1cc(C(=O)NC(=S)NNC(=O)c2ccc3c(c2)OCO3)cc(OC)c1OC	44	11	15	-13	70*	14
Cc1ccc(C2CN(CCC(N)=O)C(=O)CO2)cc1 (configuration not stated)	/	-15	-16	/	/	-3
CCn1c(SCC(=O)N/N=C/c2ccc(OC)c(OC)c2)nc2ccccc21	-1	6	-4	/	0	4
O=C1c2ccccc2CC1(Cc1ccccc1)Cc1ccccc1	7	23	0	6	57*	0
CCOc1ccccc1NC(=O)COC(=O)CCOc1cc(C)ccc1C	-3	-4	/	-4	0	-9
O=C(c1cccc(S(=O)(=O)Nc2ccccc2Cl)c1)N1CCC1	6	-2	-14	10	-2	3
COC(=O)c1nn(-c2ccc(OC)cc2)c(=O)cc1O	-1	-5	14	2	4	-5
COc1ccc(S(=O)(=O)N2CCCCC2)cc1NC(=O)c1ccc([N+](=O)[O-])o1	-11	44	42	55*	11	9
CC(C)(CN1CCN(Cc2ccccc2)CC1)NS(=O)(=O)c1ccccc1	-23	-7	76*	37	-5	4
COc1ccc(/C=C2\SC(N)=NC2=O)cc1	5	17	/	-5	1	/
Cc1cc(C)nc(SC2c3cccc4cccc(c34)C2NS(=O)(=O)c2ccccc2)n1 (configuration not stated)	11	16	5	57*	16	15
c1ccc(C(c2ccccc2)c2noc(CN3CCC(c4ccncc4)CC3)n2)cc1	-1	3	31	61*	3	-8
CC(=O)OCCCNc1cc(Sc2ccc(Cl)cc2)c2nonc2c1[N+](=O)[O-]	-10	/	81*	33	-2	-1
CSc1ncc(Cl)c(C(=O)Nc2ccc(NC(C)=O)cc2)n1	-4	31	-2	1	2	-3
S=c1[nH]c2ncccc2o1	1	15	5	-3	-2	-3
COC(=O)[C@H](Cc1ccccc1)N(C)S(=O)(=O)c1cccc(S(=O)(=O)N(C)[C@@H](Cc2ccccc2)C(=O)OC)c1	1	16	5	21	-1	2
COC(=O)[C@@]1(Cc2ccccc2)[C@H]2C(=O)N(C)C(=O)[C@H]2[C@H]2CN=C(SCC(=O)c3ccccc3)N21	/	37	/	/	/	/
Oc1c(Cl)cc(Cl)cc1/C=N/NC(=S)NC1CC2C=CC1C2 (configuration not stated)	17	37	100*	-3	111*	/
COc1cc2nc(N(CCCN(C)C)C(=O)c3ccc(S(=O)(=O)N4CCc5ccccc54)cc3)sc2cc1OC	-7	32	-11	55*	8	/
CC(=O)Nc1ccc(N2CC(C)(C)C2=O)cc1	72*	7	-1	-5	-10	-4
Fc1ccccc1CNc1ncnc2sccc12	0	20	7	-38	3	53
COc1ccc(-c2csc(-c3cccs3)n2)c(OC)c1	38	-300	/	-18	1	/
COc1ccc(-c2n[nH]c(C)c2-c2cscn2)c(O)c1	-6	4	-6	-11	1	-3

Bioassay records as filed in PubChem BioAssay.
